# Only some compounds are listed: those with a hit (about 2.5% of all), similar ones and a draw of the others.
# FN deposition inh: fibronectin deposition inhibition | AH1F fibroblasts, Alexa488-fibronectin deposition fluorescence, overnight | inhibition, % at 12.6 µM | hit rate 0.086% among 350,000 | AID 743247;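 active means mean inhibition across replicates of 30% or more, regardless of how many single replicates reach that level; inconclusive means mean under 30% yet at least half of replicates reach 30%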;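 further: positive control wells lacked labelled fibronectin entirely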
#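 Assay system: AH1F fibroblasts / Quantity: 10000 cells per well / Medium: DMEM plus 2% serum, read in PBS / Reagent: labelled fibronectin 24 nM / Dosing: single dose, pinned / Times: 1 h cell attachment, overnight exposure to compound and label / Signal: fluorescence, ex 485 nm, em 525 nm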
# MLL AF4-AF9 inh: MLL-AF4/AF9 protein interaction inhibition; P42568; AlphaScreen, biotin-AF4 peptide binding to FLAG-AF9; inhibition, % at 10 µM; hit rate 0.47% among 350,000; AID 651704;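 active means every replicate reaching a set inhibition limit, whatever the replicate mean, cut at about 25% in these data; inconclusive means mean inhibition reaches that limit but some replicates miss it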;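 further: 0% = plate neutral control median and 100% = total signal loss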
# Target sequence (P42568 whole entry, looked up): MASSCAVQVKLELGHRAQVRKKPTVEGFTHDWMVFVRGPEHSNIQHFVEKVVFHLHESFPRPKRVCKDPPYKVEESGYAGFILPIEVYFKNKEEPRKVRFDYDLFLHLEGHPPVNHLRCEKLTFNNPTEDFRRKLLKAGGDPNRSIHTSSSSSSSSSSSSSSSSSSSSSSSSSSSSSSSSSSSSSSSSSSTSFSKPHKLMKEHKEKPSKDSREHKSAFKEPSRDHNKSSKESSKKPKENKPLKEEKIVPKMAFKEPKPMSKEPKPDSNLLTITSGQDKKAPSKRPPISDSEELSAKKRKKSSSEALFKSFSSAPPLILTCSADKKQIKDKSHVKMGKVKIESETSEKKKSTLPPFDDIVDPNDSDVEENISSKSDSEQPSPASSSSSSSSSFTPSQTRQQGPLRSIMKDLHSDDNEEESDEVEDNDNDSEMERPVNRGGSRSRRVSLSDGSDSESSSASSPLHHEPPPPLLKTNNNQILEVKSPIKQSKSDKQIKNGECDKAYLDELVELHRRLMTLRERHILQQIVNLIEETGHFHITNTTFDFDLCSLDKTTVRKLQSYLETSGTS
# N-glyco inh: N-linked glycosylation inhibition | D54 ERlucT glycosylation luciferase reporter, 24 h; percent of 100 nM tunicamycin response | reporter increase, % at 12.5 µM | hit rate 0.23% among 360,000;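 active means mean luciferase reporter signal, scaled so untreated is 0 and the glycosylation-blocking control 100, at or above a set limit in every replicate; inconclusive means mean reaches the limit but not every replicate does; inactive means mean below the limit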;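 further: luciferase carries N-glycosylation sites so blocking glycosylation raises the light; 0% = median of neutral control wells and 100% = median of 100 nM tunicamycin wells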
# EWS-Fli block: EWS/Fli transcriptional activity inhibition; AID 651661; A673 NR0B1-luciferase reporter, viability-normalised; inhibition, % at 12.6 µM; hit rate 0.67% among 350,000;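 active means mean inhibition of at least 50% after viability correction, with every replicate also passing that limit; inconclusive means mean reaches 50% but only one of two replicates passes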;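 further: firefly luciferase signal divided by Alamar Blue viability fluorescence both relative to DMSO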
# HIV Env fusion: HIV envelope-mediated fusion inhibition; HeLa-JRFL Env/CEM21 cell fusion, luciferase; inhibition, % at 12.3 µM; hit rate 1.1% among 360,000; AID 651610;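 active means mean replicate inhibition score of at least 50 and every replicate individually at or above 50; inconclusive means only one of the two criteria met; inactive means mean below 50 and not all replicates reaching 50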;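 further: 0% = plate neutral controls and 100% = maraviroc near 300 nM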
# PAX8 inh HTS: lowers PAX8-driven luciferase in RMG-I cells; RMG-I TPO-luciferase reporter, SteadyGlo, 24 h; inhibition, % at 12.6 µM; hit rate 1.2% among 360,000; AID 652154;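 active means mean replicate inhibition at least 60% with every replicate also reaching 60%; inconclusive means only one of the two criteria is met; inactive means mean below 60% and not all replicates reaching 60%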;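 further: luciferase light reporting Pax8 driven TPO promoter activity; plate controls were median of neutral control wells for no effect and mitoxantrone controls for full effect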
# The depositor's hits bear a star; i = inactive; ? = inconclusive; · = not tested or not shown; ! = not active in a repeat; [ ] = another dose, or the depositor's remark.
SMILES,FN deposition inh,MLL AF4-AF9 inh,N-glyco inh,EWS-Fli block,HIV Env fusion,PAX8 inh HTS
Oc1c(CN2CCCCC2)cc(COCc2ccccc2)c2cccnc12,2,·,-8,·,-24,64*
O=[N+]([O-])c1ccc(/C=N/NC(=S)Nc2ccc(Cl)cc2Cl)s1,-15,-2,3,10,-93,92*
O=C(c1cccnc1)N1CC2(C1)[C@H](c1ccccc1)[C@H](CO)N2CC1CC1,·,0,·,-1,·,2
Cc1ccc(S(=O)(=O)Nc2ccc3c(c2)C(=O)N([C@H](C)CO)C[C@H](C)[C@H](CN(C)Cc2ccc(C(F)(F)F)cc2)OCCCC[C@@H](C)O3)cc1,1,2,·,1,-30[16.7 µM],25
S=C1SCN(Cc2ccccc2)CN1Cc1ccccc1,1,1,-3,17,15,25
C[C@@H]1CN([C@H](C)CO)S(=O)(=O)c2ccc(C#Cc3cccc(F)c3)cc2O[C@H]1CN(C)C(=O)NC1CCCCC1,16,-3,·,13,-7[16.7 µM],68*
C[C@@H]1CN([C@@H](C)CO)C(=O)c2cccc(NC(=O)Nc3ccc(C(F)(F)F)cc3)c2O[C@H]1CN(C)S(=O)(=O)c1ccccc1,·,·,·,6,-28[16.7 µM],7
Cc1ccc(-n2nc3c(c2NC(=O)c2ccco2)CS(=O)C3)cc1 (stereo not given),·,-1,3,·,88*,8
C[C@@H]1CN([C@@H](C)CO)C(=O)c2cc(NC(=O)NC3CCCCC3)ccc2O[C@H]1CN(C)S(=O)(=O)c1cn(C)cn1,·,-5,·,0,·,·
C[C@H](CO)N1C[C@H](C)[C@@H](CN(C)Cc2ccccc2)OCCCC[C@H](C)Oc2ccc(NC(=O)Nc3ccc(F)cc3)cc2C1=O,·,3,·,-4,-20[16.7 µM],7
COc1ccc(C(=O)NNC2=Nc3cccc4cccc2c34)cc1,1,-2,2,16,7,22
O=C(Nc1nc2cc3c(cc2s1)OCO3)C1=COCCO1,11,6,-20,80*,-48,33
Nc1ccn(C2OC(COC(=O)C34CC5CC(CC(C5)C3)C4)C(O)C2O)c(=O)n1 (stereo not given),·,1,-1,14,68*,11
O=C(Nc1cccc(S(=O)(=O)NCc2ccco2)c1)c1cc(-c2ccc(F)cc2)nc2ccccc12,-9,13,4,-8,18,10
CC[C@H](C)C(=O)O[C@H]1C[C@@H](C)C=C2C=C[C@H](C)[C@H](CC[C@@H]3C[C@@H](O)CC(=O)O3)[C@H]21,-9,3,69*!,4,·,4
COC(=O)C1=C(C)N(Cc2cccc(C(F)(F)F)c2)C(=NCC2CC2)NC1c1cccc(C(F)(F)F)c1 (stereo not given),4,6,·,45,7,89*
COc1cc(/C=C2/SC(=Nc3ccc(O)cc3)NC2=O)ccc1O,4,-13,1,54*,i,56
CC1CCN(S(=O)(=O)c2cc(C(=O)N3CCN(c4ccccc4)CC3)ccc2Br)CC1,-13,1,-3,14,72*,56
O=C(C[C@@H]1CC[C@H]2[C@@H](COC[C@@H](O)CN2C(=O)Nc2cc(Cl)cc(Cl)c2)O1)NCC1CCCCC1,-7,0,·,-1,·,-5
C[C@@H]1CN([C@@H](C)CO)C(=O)c2cc(NS(=O)(=O)c3ccccc3)ccc2O[C@@H](C)CCCCO[C@@H]1CN(C)Cc1ccc(C(F)(F)F)cc1,-2,1,·,-9,-24[16.7 µM],106*
CN(C(=O)c1ccc(NC(=O)Cc2cccc(NC(=O)C3CCCN(C(=O)CCc4ccccc4)C3)c2)cc1)C1CCCC1 (stereo not given),0,-4,-1,13,10,29
O=C1[C@H]2[C@@H](c3ccc(F)cc3)N3C(=O)N(c4ccccc4)C(=O)[C@@]3(Cc3ccccc3)[C@H]2C(=O)N1C1CCCCC1,-21,3,15,6,107*,18
C#CCn1c(S(=O)(=O)Cc2ccccc2Cl)nc(-c2ccccc2)c1-c1ccccc1,0,·,0,·,79*,·
Cc1ccc(/C=N/Nc2ccc(C(=O)O)cc2)s1,7,3,-19,67*,64*,75*
CC=Cc1ccc2n(c1=O)C[C@@H]1[C@@H](CO)[C@H](C(=O)NCC3CC3)N(Cc3ccccn3)[C@H]21 (mixture of isomers),·,-4,·,6,·,-22
O=c1cc(-c2ccccc2Cl)oc2cc(O)cc(O)c12,-1,1,-2,-36,-82,-111

# Source: PubChem BioAssay
